The text below walks through data of ChEMBL document CHEMBL1156841, “Carbonic anhydrase activators: activation of the beta-carbonic anhydrases from the pathogenic fungi Candida albicans and Cryptococcus neoformans with amines and amino acids” (Bioorg Med Chem, 2010).

Broadly, the Km is the substrate concentration at which the rate is half of its maximum.

Data set [1] has as its target T1, Carbonic anhydrase 2 (Cryptococcus neoformans) (UniProt Q3I4V7).
T1 sequence (whole entry): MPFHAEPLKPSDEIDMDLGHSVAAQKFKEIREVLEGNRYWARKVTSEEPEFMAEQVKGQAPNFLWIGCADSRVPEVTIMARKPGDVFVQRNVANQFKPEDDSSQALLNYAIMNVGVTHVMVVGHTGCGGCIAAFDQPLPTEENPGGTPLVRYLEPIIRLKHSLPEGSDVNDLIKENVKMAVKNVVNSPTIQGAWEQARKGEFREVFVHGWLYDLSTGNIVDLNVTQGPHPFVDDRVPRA
Kind of data set: Activation of Cryptococcus neoformans beta-carbonic anhydrase Can2 by stopped flow CO2 hydration assay. In outline: (§1)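 Recombinant enzyme (prepared as in earlier work) preincubated with activator 15 min at room temperature. Stopped-flow CO2 hydration at 25 °C followed for 10 s, read with phenol red (0.2 mM) at 557 nm. Buffer was 20 mM Tris pH 8.3 with 20 mM NaClO4. CO2 ranged 1.7–17 mM. Initial velocity came from at least six traces of the first 5–10% of reaction, with the uncatalyzed rate subtracted. KA was fitted from activation versus activator concentration, using dilutions from a 10 mM aqueous stock. Mean of at least three determinations.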

Data set [2] concerns the target T2, Carbonic anhydrase (Candida albicans (strain SC5314 / ATCC MYA-2876) (Yeast)) (UniProt Q5AJ71).
T2 sequence (whole entry): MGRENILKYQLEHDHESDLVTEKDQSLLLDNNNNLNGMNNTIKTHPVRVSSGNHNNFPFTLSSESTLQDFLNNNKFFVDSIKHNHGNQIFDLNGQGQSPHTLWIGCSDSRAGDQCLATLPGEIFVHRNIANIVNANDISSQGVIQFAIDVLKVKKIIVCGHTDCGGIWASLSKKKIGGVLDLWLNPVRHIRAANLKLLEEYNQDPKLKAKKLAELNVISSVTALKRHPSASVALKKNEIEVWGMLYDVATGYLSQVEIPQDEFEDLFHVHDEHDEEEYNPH
Description: Activation of Candida albicans beta-carbonic anhydrase Nce103 by stopped flow CO2 hydration assay. In outline:
as §1

Substrate in data set [3]: NCCc1c[nH]cn1
The note with it: Candida albicans; 10 uM.

Substrate in data set [4]: NCCc1c[nH]cn1
The note with it: Candida albicans.

Substrate in data set [5]: NCCc1c[nH]cn1
The note with it: Cryptococcus neoformans; 10 uM.

Substrate in data set [6]: NCCc1c[nH]cn1
The following applies: Cryptococcus neoformans.

Consider `N[C@@H](Cc1c[nH]c2ccccc12)C(=O)O`, for which the KA in data set [1] came to 28.7 µM; in data set [2] it was 19.2 µM.
The matching figures for `NCCc1c[nH]c2ccc(O)cc12`: 46.7 µM and 28.6 µM.
For `NCCN1CCNCC1`, the KA in data set [1] stood at 44.9 µM; in data set [2] it was 17.3 µM.
The matching figures for `NCCc1ccc(O)c(O)c1`: 34.6 µM and 18.5 µM.
Take `NCc1ccccn1`: the values for the KA in data set [1] and in data set [2] were 47 µM and 29.1 µM, respectively.
For `N[C@H](Cc1c[nH]cn1)C(=O)O` the same measures were 47.2 µM and 19.5 µM.
The matching figures for `NCCc1ccccn1`: 46.3 µM and 30.2 µM.
The matching figures for `N[C@H](Cc1c[nH]c2ccccc12)C(=O)O`: 42.1 µM and 43 µM.
Consider `N[C@H](Cc1ccc(O)c(O)c1)C(=O)O`, for which the KA in data set [1] came out at 35.1 µM; in data set [2], 2.5 µM.
Turning to `N[C@@H](Cc1ccccc1)C(=O)O`, the KA is 44.1 µM in data set [1] and 15.5 µM in data set [2].
The matching figures for `NCCN1CCOCC1`: 40.1 µM and 25.4 µM.
Consider `N[C@H](Cc1ccccc1)C(=O)O`, for which the values for the KA in data set [1] and in data set [2] were 45.2 µM and 8.4 µM, respectively.
For `N[C@@H](Cc1c[nH]cn1)C(=O)O` the same measures were 45 µM and 24.1 µM.
`CNC[C@@H](O)c1ccc(O)c(O)c1`: the results for the KA in data set [1] and in data set [2] were 32.8 µM and 13.2 µM, respectively.
The matching figures for `N[C@@H](Cc1ccc(O)c(O)c1)C(=O)O`: 43.3 µM and 0.96 µM.
For `NCCc1c[nH]cn1` the same measures were 33.2 µM and 18.4 µM.
The matching figures for `N[C@@H](Cc1ccc(O)cc1)C(=O)O`: 29.5 µM and 46.1 µM.
For the molecule `Nc1ccc(C[C@H](N)C(=O)O)cc1`, the KA was 30.4 µM in data set [1] and 23.7 µM in data set [2].

B1: Carbonic anhydrase (Candida albicans (strain SC5314 / ATCC MYA-2876) (Yeast)), Q5AJ71 (protein)
chain: MGRENILKYQLEHDHESDLVTEKDQSLLLDNNNNLNGMNNTIKTHPVRVSSGNHNNFPFTLSSESTLQDFLNNNKFFVDSIKHNHGNQIFDLNGQGQSPHTLWIGCSDSRAGDQCLATLPGEIFVHRNIANIVNANDISSQGVIQFAIDVLKVKKIIVCGHTDCGGIWASLSKKKIGGVLDLWLNPVRHIRAANLKLLEEYNQDPKLKAKKLAELNVISSVTALKRHPSASVALKKNEIEVWGMLYDVATGYLSQVEIPQDEFEDLFHVHDEHDEEEYNPH
For B1, the kcat in data set [3] was found to be 20.1 ×10⁵ /s. Besides, in data set [4], the Km was 8.2 mM and the kcat was 8 ×10⁵ /s.

B2: Carbonic anhydrase 2 (Cryptococcus neoformans), Q3I4V7 (protein)
chain: MPFHAEPLKPSDEIDMDLGHSVAAQKFKEIREVLEGNRYWARKVTSEEPEFMAEQVKGQAPNFLWIGCADSRVPEVTIMARKPGDVFVQRNVANQFKPEDDSSQALLNYAIMNVGVTHVMVVGHTGCGGCIAAFDQPLPTEENPGGTPLVRYLEPIIRLKHSLPEGSDVNDLIKENVKMAVKNVVNSPTIQGAWEQARKGEFREVFVHGWLYDLSTGNIVDLNVTQGPHPFVDDRVPRA
As to B2, the kcat came to 6.8 ×10⁵ /s in data set [5] and 3.9 ×10⁵ /s in data set [6]. The Km in data set [6] came to 9 mM.
